SKN-1 block = blocks SKN-1 activity in C. elegans; C. elegans VP596 Pgst-4::GFP/RFP ratio, acrylamide-induced, 24 h; AID 624304; 360,000 tested, 0.49% active; inhibition, % at 21.8 µM;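 active = interference check ratio from 0.5 to 1.5 plus GFP to RFP signal ratio inhibition reaching or exceeding a fixed threshold, cut at about 30% in these data, passing the limit was not always enough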
ADAM10 inh = inhibitors of human ADAM10; O14672; recombinant ADAM10, EDANS/DABCYL FRET peptide cleavage, 3 h; inhibition, % at 7 µM; 370,000 tested, 0.62% active; AID 720582;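 active = inhibition above a per-campaign cutoff equal to the mean of compounds falling between control-based bounds plus 3 SD, cut at about 20% in these data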;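 also: 0% = DMSO wells while the 100% control is not disclosed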
MPTP inh = blocks calcium-induced mitochondrial swelling | isolated mouse mitochondria, Ca2+ swelling absorbance, 30 min | inhibition, % at 10 µM | 360,000 tested, 1.4% active | AID 602449;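 active = inhibition of 50% or more, scaled per plate between neutral and stimulator controls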;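 also: 0% = DMSO wells given calcium and 100% = 1 mM EGTA wells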
GRIN3A LBD mod = modulates the human NR3A ligand-binding domain | 340,000 tested, 2.5% active | AID 1259313 | Tm shift relative to glycine control, % at 25 µM | NR3A LBD differential scanning fluorimetry, Tm shift; 0% = protein alone, 100% = glycine-bound protein;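 active = melting temperature shift of at least 10% of the positive control shift, at one fixed dose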
ADAM17 inh = inhibitors of human ADAM17; inhibition, % at 6.95 µM; 370,000 tested, 0.83% active; recombinant ADAM17, EDANS/DABCYL FRET peptide cleavage; P78536;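 active = inhibition above the mean of compounds lying between control limits plus 3 SD, set per campaign, cut at about 8.5% in these data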;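 also: 0% = DMSO-only wells as the low control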
Target sequence (P78536 215-824 limits assumed): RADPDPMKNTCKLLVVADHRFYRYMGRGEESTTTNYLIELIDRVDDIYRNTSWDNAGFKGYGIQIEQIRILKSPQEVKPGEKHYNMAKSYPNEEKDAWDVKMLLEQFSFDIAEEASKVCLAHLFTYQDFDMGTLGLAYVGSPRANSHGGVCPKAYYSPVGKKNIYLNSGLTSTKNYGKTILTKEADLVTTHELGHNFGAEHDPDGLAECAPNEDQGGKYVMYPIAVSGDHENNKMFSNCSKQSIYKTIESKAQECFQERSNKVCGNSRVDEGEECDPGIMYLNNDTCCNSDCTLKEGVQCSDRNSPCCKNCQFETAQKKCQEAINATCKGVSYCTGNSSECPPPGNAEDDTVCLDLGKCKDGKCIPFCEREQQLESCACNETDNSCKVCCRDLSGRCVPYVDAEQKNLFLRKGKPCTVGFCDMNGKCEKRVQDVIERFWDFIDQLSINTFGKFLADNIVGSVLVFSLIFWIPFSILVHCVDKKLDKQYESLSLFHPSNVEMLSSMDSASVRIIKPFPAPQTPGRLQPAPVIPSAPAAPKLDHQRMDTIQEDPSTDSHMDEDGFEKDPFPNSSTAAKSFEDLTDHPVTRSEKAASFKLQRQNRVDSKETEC
MT1-MMP act inh = inhibitors of human MT1-MMP activation; P50281; 360,000 tested, 0.061% active; GFP/RFP ratio change, % at 20 µM; HT1080 RFP-PRO-GFP cells, GFP/RFP ratio fluorescence, overnight; percent of plate control window, DMSO zero;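 active = GFP/RFP ratio change of at least 30% with cell ATP level not reduced by more than half and red fluorescence within 50% of control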
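Assay system: HT1080 cells carrying an RFP-PRO-GFP reporter | Dosing: Single dose of 20 µM compound, 1% DMSO final | Incubation: Cells overnight before dosing, compound overnight, 37 °C, 5% CO2 | Evaluation: GFP/RFP fluorescence ratio | Control set: DMSO and RFP-L50D-GFP cell wells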
ADAM10 confirm = human ADAM10 inhibition, confirmation; shares compounds with ADAM10 inh; ADAM10 QFRET peptide cleavage, EDANS fluorescence; inhibition, % at 6.95 µM; 2,100 tested, 1% active; AID 743208;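 active = inhibition above about 20% chosen separately for each screening run, limit read from the data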;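 also: 0% = DMSO wells and 100% = marimastat wells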
ADAM17 ctr = ADAM17 inhibition, counter-screen for ADAM10 exosite hits | shares compounds with ADAM10 inh | ADAM17 QFRET peptide cleavage, EDANS fluorescence | inhibition, % at 6.95 µM | 2,100 tested, 0.5% active | AID 743214;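 active = mean triplicate inhibition above the solvent-only control wells' mean plus 3 SD, cut at about 12% in these data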;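 also: 0% = DMSO wells and 100% = marimastat wells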
* marks the source's active call; other numbers are inactive results; nt = not tested or not shown. This is a sample that favours compounds with a hit; in the whole collection about 4.7% have one here.

SMILES | SKN-1 block | ADAM10 inh | MPTP inh | GRIN3A LBD mod | ADAM17 inh | MT1-MMP act inh | ADAM10 confirm | ADAM17 ctr
O=[N+]([O-])c1cccc(C2NCC(c3ccccc3Cl)c3c2[nH]c2ccccc32)c1 (configuration not stated) | 2.4 | 21.3* | 3.9 | 8.9 | 5.4 | -2.6 | 5.5 | 3.0
CCOc1ccccc1OCCC(=O)Nc1ccc(F)c(Cl)c1 | 10.8 | 10.8 | 1.6 | -2.8 | 6.4 | -4.0 | nt | nt
OC1CCC(Nc2ccn3nc(-c4cccc(Cl)c4)cc3n2)CC1 (configuration not stated) | 13.2 | -217.0 | -0.7 | nt | -58.1 | -0.5 | nt | nt
COc1cc(S(=O)(=O)NCc2ccc3c(c2)OCO3)ccc1F | -3.0 | 5.1 | 1.2 | -0.2 | -0.7 | -0.7 | nt | nt
C=CCN1c2ccccc2[C@]23C[C@@H](C(=O)OC)N=C2NC(C(=O)OC)=C(C(=O)OC)[C@H]13 | 8.5 | -1.6 | 0.3 | 0.3 | -1.3 | -7.3 | nt | nt
Cc1occc1C(=O)NNC(=O)C(c1ccccc1)c1ccccc1 | 6.5 | 28.0* | -0.9 | -1.6 | 5.4 | -4.1 | -1.2 | 0.1
CN(C)C(=O)Cn1cc(S(=O)(=O)Cc2ccccc2)c2ccccc21 | 13.0 | -6.0 | -0.4 | -1.1 | -0.2 | -3.6 | nt | nt
O=C(NNC(=S)Nc1ccc(Br)cc1)c1ccc(N2CCOCC2)c([N+](=O)[O-])c1 | 2.5 | 20.6* | 30.0 | 19.0* | 5.0 | 1.9 | 0.8 | 0.2
O=C(Nc1ccn(Cc2ccccc2F)n1)c1ccc(COc2ccc(Br)cc2)cc1 | -4.4 | 19.9* | 4.9 | -3.4 | 3.3 | -1.2 | 4.9 | 0.6
CCCCn1c(SCc2nc(N)nc(Nc3ccccc3C)n2)nc2ccccc2c1=O | -0.7 | 21.2* | -0.5 | -12.4 | 3.8 | 4.1 | 15.0 | 4.5
O=C(O)c1cccc(COc2ccc3c(c2)CCC3)c1 | -10.0 | -3.7 | 0.0 | -0.1 | -2.9 | -0.4 | nt | nt
CCCCn1c(N)c(N(CC)C(=O)C2CCCC2)c(=O)[nH]c1=O | -16.8 | -12.3 | 0.2 | 0.1 | -9.3 | 3.7 | nt | nt
COc1ccccc1CCC(=O)N(C)CC(=O)Nc1ccc(Cl)c(C(F)(F)F)c1 | -0.9 | 21.9* | 0.3 | -4.7 | 5.3 | -0.7 | 1.7 | 0.6
COc1ccc2c(c1)OC[C@H]1[C@H]2N2C(=O)CN(Cc3ccc(C)cc3)C(=O)[C@@]2(C)[C@H]1c1ccccc1 | 4.2 | 20.1* | -1.4 | -3.1 | 2.1 | -5.9 | 6.2 | 1.6
CSc1cccc(NC(=O)C(=O)NCc2ccccc2)c1 | -4.4 | 5.1 | 1.3 | -1.0 | 1.6 | 3.8 | nt | nt
COc1ccccc1-n1c(-c2cccnc2)n[nH]c1=S | -3.1 | -4.6 | -1.9 | -12.6 | -4.1 | 1.2 | nt | nt
CC(OC(=O)C1CC(O)CN1S(=O)(=O)c1ccccc1[N+](=O)[O-])C(=O)N1CCCCC1 (configuration not stated) | 4.1 | -8.5 | -0.3 | 0.1 | -2.0 | 2.3 | nt | nt
Cc1ccc(-c2cc(C(=O)NN=C/C=C/c3ccco3)[nH]n2)cc1C | nt | 20.0* | nt | nt | 5.7 | nt | 8.3 | 3.8
COc1cccc(CNn2c(-c3cccc(C)c3)nc3ccccc3c2=O)c1 | 5.5 | 26.8* | 2.6 | 2.3 | 8.3 | -4.9 | 0.2 | 0.7
C/C(N)=C(/C#N)C(=O)CSc1nnc(-c2ccccc2Br)o1 | -6.3 | -3.9 | -2.0 | -1.2 | -1.6 | 4.9 | nt | nt
CCCNS(=O)(=O)c1ccc(CCC(=O)Nc2cc(Cl)ccc2Oc2ccccc2)cc1 | 10.9 | 20.9* | 3.2 | -0.7 | 6.6 | -9.3 | 5.4 | 2.8
Cc1ccc2nc(C3CCN(S(=O)(=O)c4ccc5ccccc5c4)CC3)[nH]c2c1 | -1.4 | 26.0* | 9.3 | -3.9 | 6.3 | -11.8 | 5.7 | 1.6
C/C(=N\Nc1nc2ccccc2s1)c1cccs1 | 13.5 | 24.9* | 5.1 | 1.4 | 6.8 | 0.5 | 8.0 | 3.3
FC(F)(F)c1cccc(NC(=S)NCCN2CCOCC2)c1 | -9.1 | -3.3 | 2.3 | -3.1 | -2.8 | -1.7 | nt | nt
CN1CCc2c(sc(N)c2C(=O)c2ccc(Cl)cc2)C1 | -3.4 | -55.3 | 0.4 | -0.3 | -29.6 | -11.2 | nt | nt
SMILES | SKN-1 block | ADAM10 inh | MPTP inh | GRIN3A LBD mod | ADAM17 inh | MT1-MMP act inh | ADAM10 confirm | ADAM17 ctr
CC(C)(C)OC(=O)CNC(=O)c1[nH]cnc1C(=O)N[C@@H](CCCCNC(=O)OC(C)(C)C)C(=O)OC(C)(C)C | 10.8 | 22.8* | -1.4 | 4.5 | 1.2 | -6.9 | 0.1 | 0.2
O=S(Cc1ccc(Br)cc1)Cc1nnc(SCc2ccc(Br)cc2)n1-c1ccccc1 (configuration not stated) | -2.9 | 21.9* | -3.6 | -6.5 | 8.3 | -4.3 | 6.0 | 1.7
Cc1ccccc1NC(=O)c1nc[nH]c1C(=O)NCc1ccccc1 | -3.0 | 17.3 | -0.8 | -12.8 | 0.2 | 1.0 | nt | nt
Cc1cc(C)cc(OCC(=O)NN2C(=O)c3ccccc3C2=O)c1 | -2.0 | 6.3 | -1.0 | -0.1 | -0.5 | nt | nt | nt
CCn1c(Cc2cccs2)nnc1SCC(=O)Nc1ccc(OCc2ccccc2)cc1 | nt | 11.6 | nt | nt | 4.5 | nt | nt | nt
O=C(COc1ccc(S(=O)(=O)Nc2ccccc2)cc1)NCc1ccccn1 | -10.9 | 74.5* | -0.3 | 2.2 | -3.4 | -3.2 | -0.8 | -0.3
CCN(CC)S(=O)(=O)c1ccc(N2CCCC2)c(NS(=O)(=O)c2ccc(F)cc2)c1 | 11.2 | 2.9 | 1.0 | -1.5 | -3.3 | 3.9 | nt | nt
Cc1cc(Cl)ccc1OC(C)C(=O)Nc1cccc(S(=O)(=O)N2CCOCC2)c1 (configuration not stated) | 4.3 | -9.0 | 2.2 | nt | -4.5 | -3.6 | nt | nt
O=C(CN1C(=O)NC(Cc2c[nH]c3ccccc23)C1=O)NC1CCCCC1 (configuration not stated) | 6.8 | -10.8 | -2.0 | 2.8 | -10.5 | 1.1 | nt | nt
Cc1cc(S(=O)(=O)N2CCc3ccccc3C2)ccc1F | -8.6 | 22.3* | -0.5 | 1.3 | 1.7 | 0.1 | 0.7 | 0.5
O=C(Nc1ccccc1)c1ccccc1Oc1ccc(C(F)(F)F)cc1[N+](=O)[O-] | -0.5 | 21.4* | 4.5 | -9.8 | -5.2 | 1.5 | 4.3 | 0.6
CSc1ccc(CSCC(=O)N2CCN(S(=O)(=O)c3ccc(C)cc3C)CC2)cc1 | -1.1 | 24.0* | -1.0 | 0.4 | 5.4 | -7.0 | 3.1 | 1.9
CC(=O)c1ccc(OCC(=O)Nc2ccccc2C(=O)NC2CC2)cc1 | 10.0 | -3.5 | -1.8 | 1.7 | -4.1 | -0.1 | nt | nt
Cc1cc(NC2=CC(=O)C(=O)c3ccccc32)no1 | 22.4 | -8.5 | 1.8 | -0.2 | -2.2 | 5.1 | nt | nt

High-throughput results as filed in PubChem.
